Assay results reported in ChEMBL document CHEMBL3632511, “Oxopyrido[2,3-d]pyrimidines as Covalent L858R/T790M Mutant Selective Epidermal Growth Factor Receptor (EGFR) Inhibitors” (ACS Med Chem Lett, 2015).
pIC50, pKd: −log10 of the molar value.

Legend:
[1] = Volume of distribution at steady state in Sprague-Dawley rat at 1 mg/kg, iv; format: ADME, organism-based; conditions: in vivo, read-out: Vdss
In short: (§1)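 Male Sprague Dawley rats, 3 animals per route; mean values. IV dose 1 mg/kg as a DMSO solution. Oral dose 10 mg/kg, in one of three vehicles by compound: 1% Pluronic F68/2% HPMC/15% HPBCD/82% water–methanesulfonic acid pH 4.5; 20% HPBCD/80% water–methanesulfonic acid pH 4.0; or 1% Pluronic F68/2% HPMC/97% water–methanesulfonic acid pH 4.0.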

[2] = Half life in Sprague-Dawley rat at 1 mg/kg, iv; format: ADME, organism-based; conditions: in vivo; in short: as §1
[3] = Selectivity ratio of IC50 for human A431 cells expressing wild-type EGFR to IC50 for human HCC827 cells harboring EGFR 746 to 750 deletion mutant; format: ADME, cell-based
[4] = Oral bioavailability in Sprague-Dawley rat at 10 mg/kg; format: ADME, organism-based; conditions: Sprague-Dawley, in vivo; in short: as §1
Mus musculus [5] = test: In vivo inhibition of EGFR L858R/T790M double mutant phosphorylation in human NCI-H1975 cells xenografted in athymic nude mouse at 30 mg/kg, po measured at 4 hrs by mesoscale multiplex assay relative to control; format: functional
In short: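 Female athymic nude mice carried matrigel plugs holding 5 x 10⁶ H1975 cells, n = 3 per group. Control or compound given at 30 mg/kg po. Plugs and plasma taken 4 h after dosing. p-EGFR in plug measured by quantitative MSD assay, given as % p-EGFR/PRAS40 vs control.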

[6] = Selectivity ratio of IC50 for human A431 cells expressing wild-type EGFR to IC50 for human NCI-H1975 cells harboring EGFR L858R/T790M double mutant; format: ADME, cell-based
[7] = AUC (0 to infinity) in Sprague-Dawley rat at 10 mg/kg, po; format: ADME, organism-based; parameters: dose 10 mg/kg, route oral, time infinity; conditions: Sprague-Dawley, in vivo; in short: as §1
[8] = Selectivity ratio of IC50 for wild type EGFR phosphorylation in human A431 cells to IC50 for EGFR L858R/T790M double mutant phosphorylation in human NCI-H1975 cells; format: ADME, cell-based
[9] = Clearance in Sprague-Dawley rat at 1 mg/kg, iv; format: ADME, organism-based; conditions: Sprague-Dawley, in vivo; in short: as §1
[10] = Selectivity ratio of IC50 for wild type EGFR phosphorylation in human A431 cells to IC50 for EGFR 746 to 750 deletion mutant phosphorylation in human HCC827 cells; format: ADME, cell-based
[11] = molecular target: Epidermal growth factor receptor (Homo sapiens, UniProt P00533, L858R/T790M); test: Inhibition of EGFR L858R/T790M double mutant phosphorylation in human NCI-H1975 cells after 60 mins by mesoscale multiplex assay; format: cell-based
A-431 = test: Cytotoxicity against human A431 cells expressing wild-type EGFR assessed as inhibition of cell proliferation after 72 hrs by CellTiter-Glo assay; format: cell-based; conditions: A-431, 72 h
[12] = molecular target: T1, Epidermal growth factor receptor (Homo sapiens, UniProt P00533); test: Inhibition of wild type EGFR phosphorylation in human A431 cells after 60 mins by mesoscale multiplex assay; format: cell-based, A-431
T1 sequence (P00533 whole entry): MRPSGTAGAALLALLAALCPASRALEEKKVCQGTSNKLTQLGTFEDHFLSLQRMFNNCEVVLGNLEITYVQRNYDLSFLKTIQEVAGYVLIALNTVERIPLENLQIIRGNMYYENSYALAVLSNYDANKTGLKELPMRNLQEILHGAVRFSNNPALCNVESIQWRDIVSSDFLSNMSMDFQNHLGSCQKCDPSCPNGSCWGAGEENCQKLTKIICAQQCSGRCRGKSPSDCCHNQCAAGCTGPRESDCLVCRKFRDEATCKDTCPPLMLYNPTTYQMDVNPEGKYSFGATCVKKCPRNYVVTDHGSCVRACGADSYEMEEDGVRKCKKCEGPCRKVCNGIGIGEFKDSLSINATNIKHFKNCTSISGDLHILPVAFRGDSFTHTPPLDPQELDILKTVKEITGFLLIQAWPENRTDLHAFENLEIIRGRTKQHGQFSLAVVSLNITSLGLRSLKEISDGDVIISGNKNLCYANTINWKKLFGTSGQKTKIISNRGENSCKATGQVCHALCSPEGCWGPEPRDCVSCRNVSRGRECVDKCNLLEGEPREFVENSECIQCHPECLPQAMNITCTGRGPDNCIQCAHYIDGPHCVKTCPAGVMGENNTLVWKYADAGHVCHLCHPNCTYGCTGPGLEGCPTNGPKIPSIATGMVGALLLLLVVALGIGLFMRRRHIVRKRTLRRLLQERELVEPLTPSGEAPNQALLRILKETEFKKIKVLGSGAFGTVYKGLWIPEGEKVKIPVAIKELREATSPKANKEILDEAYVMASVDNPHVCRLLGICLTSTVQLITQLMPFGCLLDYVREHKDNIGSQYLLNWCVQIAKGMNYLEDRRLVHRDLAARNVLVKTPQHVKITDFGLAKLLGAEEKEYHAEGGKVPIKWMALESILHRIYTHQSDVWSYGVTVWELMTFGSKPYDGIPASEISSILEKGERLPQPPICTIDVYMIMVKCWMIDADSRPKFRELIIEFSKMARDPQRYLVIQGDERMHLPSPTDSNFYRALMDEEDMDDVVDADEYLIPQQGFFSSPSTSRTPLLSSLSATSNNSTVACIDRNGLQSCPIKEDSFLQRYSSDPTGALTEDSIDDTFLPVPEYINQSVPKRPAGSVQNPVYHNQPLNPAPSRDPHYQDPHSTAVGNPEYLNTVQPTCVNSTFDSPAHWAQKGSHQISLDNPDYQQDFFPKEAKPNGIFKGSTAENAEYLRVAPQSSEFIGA

[13] = Cytotoxicity against human HCC827 cells harboring EGFR 746 to 750 deletion mutant assessed as inhibition of cell proliferation after 72 hrs by CellTiter-Glo assay; format: functional, cell-based; conditions: HCC827, 72 h
NCI-H1975 [14] = test: Cytotoxicity against human NCI-H1975 cells harboring EGFR L858R/T790M double mutant assessed as inhibition of cell proliferation after 72 hrs by CellTiter-Glo assay; format: functional, cell-based; conditions: NCI-H1975, 72 h
Rattus norvegicus = species: Rattus norvegicus; test: Hepatobiliary toxicity in Sprague-Dawley rat measured for 4 days; format: organism-based; conditions: in vivo, 96 h
[15] = molecular target: Epidermal growth factor receptor (Homo sapiens, UniProt P00533, 746-750DEL); test: Inhibition of EGFR 746 to 750 deletion mutant phosphorylation in human HCC827 cells after 60 mins by mesoscale multiplex assay; format: cell-based
Sequence of Epidermal growth factor receptor (Homo sapiens, UniProt P00533, 746-750DEL) (P00533 whole entry, looked up, stated change not applied): as the sequence (P00533 whole entry) above

[16] = molecular target: Tyrosine-protein kinase Blk (Homo sapiens, UniProt P51451); test: Competitive binding affinity to human BLK in presence of immobilized ligand
[17] = molecular target: Cyclin-G-associated kinase (Homo sapiens, UniProt O14976); test: Competitive binding affinity to human GAK in presence of immobilized ligand
[18] = Fraction unbound in rat plasma at 5 uM by rapid equilibrium dialysis method; format: ADME, cell-free
rat MDR1 (P-gp) [19] = test: Permeability across pig LLC-PK1 cells transfected with rat MDR1 gene; format: ADME, cell-based, Sus scrofa; conditions: read-out: permeability
[20] = molecular target: Dual specificity protein kinase TTK (Homo sapiens, UniProt P33981); test: Competitive binding affinity to human TTK in presence of immobilized ligand
[21] = molecular target: Epidermal growth factor receptor (Homo sapiens, UniProt P00533, T790M); test: Competitive binding affinity to human EGFR T790M mutant in presence of immobilized ligand; format: protein assay
[22] = molecular target: Receptor tyrosine-protein kinase erbB-2 (Homo sapiens, UniProt P04626); test: Competitive binding affinity to human ERBB2 in presence of immobilized ligand
Sequence of Receptor tyrosine-protein kinase erbB-2 (P04626 whole entry): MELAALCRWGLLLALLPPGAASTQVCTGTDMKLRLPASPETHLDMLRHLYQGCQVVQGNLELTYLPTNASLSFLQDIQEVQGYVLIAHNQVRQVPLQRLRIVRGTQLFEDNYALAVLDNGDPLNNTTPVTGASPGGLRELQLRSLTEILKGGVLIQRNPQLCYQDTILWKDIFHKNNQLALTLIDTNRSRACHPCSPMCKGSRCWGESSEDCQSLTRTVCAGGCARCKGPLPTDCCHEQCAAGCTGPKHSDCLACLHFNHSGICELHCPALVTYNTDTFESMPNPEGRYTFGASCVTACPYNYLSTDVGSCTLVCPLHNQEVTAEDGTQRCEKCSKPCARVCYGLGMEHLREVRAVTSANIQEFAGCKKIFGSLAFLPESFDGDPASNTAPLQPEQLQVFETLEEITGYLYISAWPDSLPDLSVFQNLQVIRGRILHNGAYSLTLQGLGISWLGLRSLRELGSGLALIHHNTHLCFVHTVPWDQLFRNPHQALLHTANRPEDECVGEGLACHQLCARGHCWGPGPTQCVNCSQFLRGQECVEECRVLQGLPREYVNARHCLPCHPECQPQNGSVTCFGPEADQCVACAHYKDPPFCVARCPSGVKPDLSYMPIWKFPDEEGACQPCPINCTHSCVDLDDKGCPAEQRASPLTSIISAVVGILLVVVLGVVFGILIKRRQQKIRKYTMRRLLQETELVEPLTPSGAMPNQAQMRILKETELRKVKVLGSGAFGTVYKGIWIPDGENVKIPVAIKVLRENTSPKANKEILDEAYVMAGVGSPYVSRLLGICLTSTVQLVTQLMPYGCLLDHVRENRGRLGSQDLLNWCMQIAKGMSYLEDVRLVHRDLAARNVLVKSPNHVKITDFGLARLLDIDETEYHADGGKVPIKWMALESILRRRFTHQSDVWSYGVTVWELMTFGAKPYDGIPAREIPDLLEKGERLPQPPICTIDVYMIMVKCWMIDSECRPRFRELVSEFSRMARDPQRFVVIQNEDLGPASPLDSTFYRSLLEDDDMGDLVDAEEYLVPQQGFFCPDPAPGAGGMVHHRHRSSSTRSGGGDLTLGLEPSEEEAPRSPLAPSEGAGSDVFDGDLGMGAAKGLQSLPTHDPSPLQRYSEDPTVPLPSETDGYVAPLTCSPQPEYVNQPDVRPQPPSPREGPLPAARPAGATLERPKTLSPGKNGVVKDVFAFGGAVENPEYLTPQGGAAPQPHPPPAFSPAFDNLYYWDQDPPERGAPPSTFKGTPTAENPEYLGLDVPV

[23] = Fraction unbound in human plasma at 5 uM by rapid equilibrium dialysis method; format: ADME, cell-free
[24] = molecular target: Receptor tyrosine-protein kinase erbB-4 (Homo sapiens, UniProt Q15303); test: Competitive binding affinity to human ERBB4 in presence of immobilized ligand
[25] = molecular target: T2, Tyrosine-protein kinase BTK (Homo sapiens, UniProt Q06187); test: Competitive binding affinity to human BTK in presence of immobilized ligand
T2 sequence (Q06187 whole entry): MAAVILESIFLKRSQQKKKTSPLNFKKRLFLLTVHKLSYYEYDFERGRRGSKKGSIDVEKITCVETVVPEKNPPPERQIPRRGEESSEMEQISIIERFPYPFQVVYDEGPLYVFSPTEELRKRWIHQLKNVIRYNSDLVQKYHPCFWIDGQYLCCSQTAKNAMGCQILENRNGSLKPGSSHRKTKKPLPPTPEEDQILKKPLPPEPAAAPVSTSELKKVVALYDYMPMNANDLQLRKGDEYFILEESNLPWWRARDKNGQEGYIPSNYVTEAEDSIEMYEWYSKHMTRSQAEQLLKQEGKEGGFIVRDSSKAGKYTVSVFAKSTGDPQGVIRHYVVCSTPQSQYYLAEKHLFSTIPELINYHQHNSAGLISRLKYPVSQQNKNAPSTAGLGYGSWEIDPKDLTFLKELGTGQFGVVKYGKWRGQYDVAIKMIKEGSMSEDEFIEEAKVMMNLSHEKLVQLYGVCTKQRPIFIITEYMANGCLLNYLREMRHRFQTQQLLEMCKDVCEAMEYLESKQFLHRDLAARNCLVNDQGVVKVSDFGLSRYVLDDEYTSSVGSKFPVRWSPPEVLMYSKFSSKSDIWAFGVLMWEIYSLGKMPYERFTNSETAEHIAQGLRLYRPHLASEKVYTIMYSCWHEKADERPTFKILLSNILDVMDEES

[26] = Cmax in athymic nude mouse xenografted with human NCI-H1975 cells at 30 mg/kg, po measured at 2 hrs; format: ADME, organism-based; parameters: dose 30 mg/kg, route oral; conditions: in vivo
In short: (§2)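 Time-course PD in mice carrying matrigel plugs of H1975 cells after a single oral dose of 30 mg/kg. Tumor cell plugs and plasma harvested at 2, 4, 8, 12 and 24 h post dose. Plug p-EGFR measured, and plasma drug concentration taken for Cmax.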

[27] = Fraction unbound in dog plasma at 5 uM by rapid equilibrium dialysis method; format: ADME, cell-free, Canis lupus familiaris
[28] = molecular target: Tyrosine-protein kinase ITK/TSK (Homo sapiens, UniProt Q08881); test: Competitive binding affinity to human ITK in presence of immobilized ligand
Sequence of Tyrosine-protein kinase ITK/TSK (Q08881 whole entry): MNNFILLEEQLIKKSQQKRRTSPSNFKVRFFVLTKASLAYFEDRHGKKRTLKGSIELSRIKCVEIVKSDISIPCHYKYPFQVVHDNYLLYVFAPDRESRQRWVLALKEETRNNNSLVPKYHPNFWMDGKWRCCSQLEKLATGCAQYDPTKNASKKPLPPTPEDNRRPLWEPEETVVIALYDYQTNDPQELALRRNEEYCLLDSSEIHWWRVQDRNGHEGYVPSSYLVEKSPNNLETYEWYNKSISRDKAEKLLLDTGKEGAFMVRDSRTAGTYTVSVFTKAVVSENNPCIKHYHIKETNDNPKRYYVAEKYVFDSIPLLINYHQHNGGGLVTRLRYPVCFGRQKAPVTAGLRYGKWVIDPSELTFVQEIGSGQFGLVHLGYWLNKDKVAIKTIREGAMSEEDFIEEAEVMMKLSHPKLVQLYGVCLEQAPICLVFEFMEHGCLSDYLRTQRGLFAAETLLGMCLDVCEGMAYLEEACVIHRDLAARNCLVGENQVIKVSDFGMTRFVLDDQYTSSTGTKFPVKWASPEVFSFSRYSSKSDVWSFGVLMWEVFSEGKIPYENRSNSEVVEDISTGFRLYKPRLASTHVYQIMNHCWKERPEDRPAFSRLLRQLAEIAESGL

[29] = Fraction unbound in mouse plasma at 5 uM by rapid equilibrium dialysis method; format: ADME, cell-free
[30] = molecular target: Dual specificity protein kinase TTK (Homo sapiens) (UniProt P33981); test: Competitive binding affinity to human TTK at 1 uM in presence of immobilized ligand relative to control
In short: (§3)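 Kinase selectivity by competitive binding in the ScanMAX KINOMEscan panel of […] protein and lipid kinases. Compound tested at 1 μM; binding expressed as percentage of control (POC).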

[31] = molecular target: T1, Epidermal growth factor receptor; test: Competitive binding affinity to human wild type EGFR in presence of immobilized ligand
[32] = molecular target: Tyrosine-protein kinase JAK3 (Homo sapiens, UniProt P52333); test: Competitive binding affinity to human JAK3 in presence of immobilized ligand
human MDR1 (P-gp) [33] = test: Efflux ratio of permeability across pig LLC-PK1 cells transfected with human MDR1 gene; format: ADME, cell-based, Sus scrofa
[34] = molecular target: Tyrosine-protein kinase JAK1 (Homo sapiens, UniProt P23458); test: Competitive binding affinity to human JAK1 JH2 domain pseudokinase in presence of immobilized ligand
rat MDR1 (P-gp) [35] = test: Efflux ratio of permeability across pig LLC-PK1 cells transfected with rat MDR1 gene; format: ADME, cell-based, Sus scrofa
human MDR1 (P-gp) [36] = test: Permeability across pig LLC-PK1 cells transfected with human MDR1 gene; format: ADME, cell-based, Sus scrofa; conditions: read-out: permeability
Mus musculus [37] = test: In vivo inhibition of EGFR L858R/T790M double mutant phosphorylation in human NCI-H1975 cells xenografted in athymic nude mouse at 30 mg/kg, po measured at >12 hrs by mesoscale multiplex assay relative to control; format: functional; in short: as §2
[38] = AUC (0 to t) in athymic nude mouse xenografted with human NCI-H1975 cells at 30 mg/kg, po qd administered for 2 weeks started on day 6 post tumor implantation; format: ADME, organism-based; conditions: in vivo
NCI-H1975 [39] = test: Antitumor activity against human NCI-H1975 cells xenografted in athymic nude mouse assessed as tumor growth inhibition at 30 mg/kg, po qd administered for 2 weeks started on day 6 post tumor implantation measured on day 19 relative to control; format: functional; conditions: read-out: TGI
[40] = AUC (0 to infinity) in athymic nude mouse xenografted with human NCI-H1975 cells at 30 mg/kg, po; format: ADME, organism-based; parameters: dose 30 mg/kg, route oral, time infinity; conditions: in vivo
[41] = molecular target: T2, Tyrosine-protein kinase BTK; test: Competitive binding affinity to human BTK at 1 uM in presence of immobilized ligand relative to control; in short: as §3
Mus musculus [42] = test: Toxicity in athymic nude mouse xenografted with human NCI-H1975 cells assessed as change in body weight at 30 mg/kg, po qd administered for 2 weeks started on day 6 post tumor implantation; format: organism-based; conditions: in vivo, 336 h
[43] = molecular target: Tyrosine-protein kinase TXK (Homo sapiens, UniProt P42681); test: Competitive binding affinity to human TXK in presence of immobilized ligand

With `C=CC(=O)Nc1cccc(-n2c(=O)cc(C)c3cnc(Nc4ccc(N5CCN(C)CC5)cc4OC)nc32)c1` the Vd [1] was 7.8 L/kg, the half-life [2] was 180 min and the “Ratio IC50” value [3] was over 100. For the same compound, the bioavailability [4] was 9.5%, the inhibition in vivo at 30 mg/kg (Mus musculus [5]) was 90% and the “Ratio IC50” value [6] was over 100. The AUC(0-inf) [7] was 0.18 µM·h, the “Ratio IC50” value [8] was 100 and the clearance [9] was 177 mL/min/kg. The “Ratio IC50” value [10] was 100, the pIC50 [11] was 8.40 and the pIC50 (A-431) was 5.92. The pIC50 [12] was 6.41, the pIC50 [13] was 7.92 and the pIC50 (NCI-H1975 [14]) was 8.40. For the same compound, the Activity (Rattus norvegicus) was “Toxic” and the pIC50 [15] was 7.92.

In the case of `C=CC(=O)Nc1cccc(-n2c(=O)cc(C)c3cnc(Nc4ccc(OCCN(C)C)cc4OC)nc32)c1`, the Vd [1] was 22 L/kg, the half-life [2] was 270 min and the pKd [16] was 6.49. The pKd [17] was 6.37, the bioavailability [4] was 10% and the inhibition in vivo at 30 mg/kg (Mus musculus [5]) was 90%. It also gave a fraction unbound at 5 µM [18] of 0.27, a Papp (rat MDR1 (P-gp) [19]) of 10 ×10⁻⁶ cm/s and an AUC(0-inf) [7] of 0.66 µM·h. The pKd [20] was 7.09, the pKd [21] was 9.02 and the pKd [22] was 6.66. For the same compound, the “Ratio IC50” value [8] was over 100, the fraction unbound at 5 µM [23] was 0.54 and the pKd [24] was 6.89. For the same compound, the pKd [25] was 6.54, the clearance [9] was 150 mL/min/kg and the Cmax [26] was 100 nM. For the same compound, the “Ratio IC50” value [10] was over 100, the fraction unbound at 5 µM [27] was 0.46 and the pKd [28] was 6.85. For the same compound, the fraction unbound at 5 µM [29] was 0.25, the pIC50 (A-431) was 5.62 and the pIC50 [12] was 5.98. It also gave a pIC50 [13] of 7.55, a pIC50 (NCI-H1975 [14]) of 8.40 and an Activity [30] of 4%. For the same compound, the pKd [31] was 6.66, the Activity (Rattus norvegicus) was “Non-toxic” and the pKd [32] was 7.52. It also gave an efflux ratio (human MDR1 (P-gp) [33]) of over 37, a pKd [34] of 5.55 and an efflux ratio (rat MDR1 (P-gp) [35]) of over 37. For the same compound, the Papp (human MDR1 (P-gp) [36]) was 10 ×10⁻⁶ cm/s, the inhibition in vivo at 30 mg/kg (Mus musculus [37]) was over 50% and the AUC(0-t) at 336 h [38] was 0.56 µM·h. It also gave an inhibition in vivo at 30 mg/kg (NCI-H1975 [39]) of 90%, an AUC(0-inf) [40] of 0.33 µM·h and an Activity [41] of 17%. For the same compound, the Activity (Mus musculus [42]) was “Non-toxic”, the pKd [43] was 6.39 and the pIC50 [15] was 8.05.

Compound `C=CC(=O)Nc1cccc(-n2c(=O)c(OC)cc3cnc(Nc4ccc(N5CCN(C)CC5)cc4OC)nc32)c1` has a pIC50 (A-431) of 6.70, a pIC50 [13] of 7.21 and a pIC50 (NCI-H1975 [14]) of 6.56.
